The target in test [1] is T1, smTas1R2/hTas1R3 (Saimiri sciureus, UniProt A3QP08).
T1 sequence (A3QP08 20-834): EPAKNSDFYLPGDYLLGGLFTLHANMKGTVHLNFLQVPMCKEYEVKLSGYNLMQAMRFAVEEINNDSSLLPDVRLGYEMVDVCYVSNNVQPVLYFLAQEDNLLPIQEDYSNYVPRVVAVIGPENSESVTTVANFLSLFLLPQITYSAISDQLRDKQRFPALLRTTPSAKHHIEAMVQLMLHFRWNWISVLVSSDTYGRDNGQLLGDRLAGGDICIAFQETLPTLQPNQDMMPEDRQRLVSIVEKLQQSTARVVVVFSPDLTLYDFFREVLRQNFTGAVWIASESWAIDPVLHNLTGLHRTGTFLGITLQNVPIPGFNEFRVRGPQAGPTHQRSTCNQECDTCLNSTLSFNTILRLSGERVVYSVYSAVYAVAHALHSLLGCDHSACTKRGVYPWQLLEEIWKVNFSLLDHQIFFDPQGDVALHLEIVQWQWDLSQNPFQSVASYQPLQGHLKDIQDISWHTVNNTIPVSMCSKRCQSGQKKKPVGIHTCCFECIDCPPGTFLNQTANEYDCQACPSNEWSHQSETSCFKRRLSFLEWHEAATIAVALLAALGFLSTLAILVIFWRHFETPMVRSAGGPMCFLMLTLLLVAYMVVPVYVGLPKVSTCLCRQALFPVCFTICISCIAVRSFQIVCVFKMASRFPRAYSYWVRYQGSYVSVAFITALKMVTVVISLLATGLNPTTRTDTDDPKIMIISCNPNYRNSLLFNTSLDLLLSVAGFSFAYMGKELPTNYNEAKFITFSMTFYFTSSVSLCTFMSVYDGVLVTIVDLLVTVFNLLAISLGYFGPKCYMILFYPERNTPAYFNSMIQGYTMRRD
T1 sequence (Q7RTX0 21-852 partner): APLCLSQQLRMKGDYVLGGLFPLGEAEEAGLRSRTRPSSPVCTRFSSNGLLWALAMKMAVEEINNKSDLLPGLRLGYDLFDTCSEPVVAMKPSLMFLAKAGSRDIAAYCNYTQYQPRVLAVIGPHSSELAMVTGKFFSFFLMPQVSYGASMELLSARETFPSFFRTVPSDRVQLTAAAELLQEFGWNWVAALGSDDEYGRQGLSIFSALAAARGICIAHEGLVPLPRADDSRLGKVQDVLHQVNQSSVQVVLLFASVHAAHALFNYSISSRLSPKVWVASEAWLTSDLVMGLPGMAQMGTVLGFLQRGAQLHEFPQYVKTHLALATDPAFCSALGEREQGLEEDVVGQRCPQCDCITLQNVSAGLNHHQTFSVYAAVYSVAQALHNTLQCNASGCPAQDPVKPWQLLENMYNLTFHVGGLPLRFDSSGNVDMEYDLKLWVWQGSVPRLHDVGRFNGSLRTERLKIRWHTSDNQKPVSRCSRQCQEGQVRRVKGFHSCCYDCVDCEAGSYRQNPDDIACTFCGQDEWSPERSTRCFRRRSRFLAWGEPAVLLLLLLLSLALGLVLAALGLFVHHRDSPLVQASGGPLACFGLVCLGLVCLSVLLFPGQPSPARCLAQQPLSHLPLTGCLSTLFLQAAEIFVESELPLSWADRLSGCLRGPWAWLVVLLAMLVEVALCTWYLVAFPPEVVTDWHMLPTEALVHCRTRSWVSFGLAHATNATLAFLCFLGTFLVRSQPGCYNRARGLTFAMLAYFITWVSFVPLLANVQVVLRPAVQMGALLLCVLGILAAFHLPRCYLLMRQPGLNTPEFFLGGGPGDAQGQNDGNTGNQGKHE
Description: Ca2+ mobilization, mismatched receptor. It is filed as cell-based, human/squirrel monkey. The note with it: aspartame 10mM, neotame 1mM, sucralose 2 mM, D-tryptophan 5mM, sucrose 150mM. The essentials: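 HEK293E cells grown at 37°C in Opti-MEM with 5% FBS and seeded at 50,000/well. Cells co-lipofected with Tas1R plasmids and Gα16-gust44 (0.06 μg each per well); medium changed at 20 h, assayed 24 h later. Cells loaded 1 h with Fluo-4 AM in HEPES-buffered HBSS. Tastant added at 30 s; fluorescence (ex 488/em 525 nm) read every 2 s for 150 s more. ΔF/F normalised to human receptor maximal sucralose response; mean ± SEM, three independent experiments.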
Background: A change in cytosolic calcium serves as a functional read-out for many receptors and channels.

Test [2] concerns the target T2, hTas1R2/smTas1R3 (Homo sapiens, UniProt Q8TE23).
T2 sequence (Q8TE23 20-839): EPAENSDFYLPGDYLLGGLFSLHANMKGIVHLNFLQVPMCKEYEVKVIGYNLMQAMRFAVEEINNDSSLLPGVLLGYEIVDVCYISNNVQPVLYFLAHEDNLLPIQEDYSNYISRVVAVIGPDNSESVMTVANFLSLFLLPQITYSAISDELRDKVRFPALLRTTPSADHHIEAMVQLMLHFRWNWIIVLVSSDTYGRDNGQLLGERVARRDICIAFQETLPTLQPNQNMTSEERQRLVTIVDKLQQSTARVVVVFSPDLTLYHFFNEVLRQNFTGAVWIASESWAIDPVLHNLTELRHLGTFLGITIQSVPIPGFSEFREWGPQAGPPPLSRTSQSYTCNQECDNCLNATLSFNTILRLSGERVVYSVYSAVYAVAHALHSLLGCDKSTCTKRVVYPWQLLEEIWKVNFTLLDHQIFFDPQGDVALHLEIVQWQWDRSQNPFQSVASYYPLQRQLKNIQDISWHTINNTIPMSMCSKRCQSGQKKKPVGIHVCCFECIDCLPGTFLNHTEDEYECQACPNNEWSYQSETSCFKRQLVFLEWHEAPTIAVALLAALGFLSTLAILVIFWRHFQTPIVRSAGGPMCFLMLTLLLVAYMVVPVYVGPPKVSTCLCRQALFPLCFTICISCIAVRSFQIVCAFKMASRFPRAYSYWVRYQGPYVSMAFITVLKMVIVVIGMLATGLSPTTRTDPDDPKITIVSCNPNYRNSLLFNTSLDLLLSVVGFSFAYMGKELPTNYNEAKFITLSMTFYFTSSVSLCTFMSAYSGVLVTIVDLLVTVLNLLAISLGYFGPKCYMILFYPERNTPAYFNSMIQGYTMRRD
Description: Ca2+ mobilization, mismatched receptor. The settings on record: aspartame 10mM, neotame 1mM, sucralose 2 mM, D-tryptophan 5mM, sucrose 150mM; vs control / wild type human receptor. The class given is cell-based, human/squirrel monkey. The method, boiled down: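 Transfected HEK293E cells (50,000/well; 0.06 μg Tas1R plasmid and 0.06 μg Gα16-gust44 per well) were medium-changed at 20 h, then loaded after 24 h with 3 μM Fluo-4 AM in HBSS/20 mM HEPES for 1 h. Tastant added 30 s into scan; fluorescence (ex 488/em 525 nm) read every 2 s for 150 s. ΔF/F normalized to the hTas1R2/hTas1R3 sucralose response; three independent experiments; unpaired t test.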

The record followed here is article PMC3149845 (The Journal of neuroscience : the official journal of the …, 2011).

Turning to `N[C@H](Cc1c[nH]c2ccccc12)C(=O)O` [D-tryptophan], the “calcium response to sweetener” value in test [1] is “remained intact or reduced”; in test [2], “reduced responses”.

On to `OC[C@H]1O[C@@](CO)(O[C@H]2O[C@H](CO)[C@@H](O)[C@H](O)[C@H]2O)[C@@H](O)[C@@H]1O` [sucrose], for which the “calcium response to sweetener” value is “remained intact or reduced” in test [1] and “reduced responses” in test [2].
